Data reported in ChEMBL document CHEMBL4004891, “Antioxidant Properties of Novel Dimers Derived from Natural β-Elemene through Inhibiting H2O2-Induced Apoptosis” (ACS Med Chem Lett, 2017).
Active and inactive are the calls of the source. The calls are words filed in the database; no cut-off is given here.

What was measured:
HUVEC [1] = assay: Cytoprotective activity against H2O2-induced cell injury in HUVEC assessed as increase in cell viability at 10 uM pretreated for 24 hrs followed by H2O2-stimulation after 2 hrs by MTT assay; format: functional, cell-based; conditions: Homo sapiens
HUVEC [2] = assay: Cytoprotective activity against H2O2-induced cell injury in HUVEC assessed as cell survival at 10 uM pretreated for 24 hrs followed by H2O2-stimulation after 2 hrs by MTT assay (reference value: 60.21%); format: functional; conditions: Homo sapiens, read-out: Survival
HUVEC [3] = assay: Cytoprotective activity against H2O2-induced cell injury in HUVEC assessed as cell survival at 1 uM pretreated for 24 hrs followed by H2O2-stimulation after 2 hrs by MTT assay (reference value: 60.21%); format: functional; conditions: Homo sapiens, read-out: Survival
HUVEC [4] = assay: Cytoprotective activity against H2O2-induced cell injury in HUVEC assessed as cell survival at 0.1 uM pretreated for 24 hrs followed by H2O2-stimulation after 2 hrs by MTT assay (reference value: 60.21%); format: functional; conditions: Homo sapiens, read-out: Survival
HUVEC [5] = assay: Cytoprotective activity against H2O2-induced cell injury in HUVEC assessed as cell survival at 0.01 uM pretreated for 24 hrs followed by H2O2-stimulation after 2 hrs by MTT assay (reference value: 60.21%); format: functional; conditions: Homo sapiens, read-out: Survival
HUVEC [6] = assay: Cytoprotective activity against H2O2-induced cell injury in HUVEC assessed as increase in cell survival pretreated for 24 hrs followed by H2O2-stimulation after 2 hrs by MTT assay; format: functional, cell-based; conditions: Homo sapiens
Outline: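 MTT survival of H2O2-injured HUVECs after pretreatment at 10, 1, 0.1 and 0.01 μM; compared with H2O2-only model group; EC50 derived from concentration–response; means ± SD, n = 3.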

HUVEC [7] = assay: Cytotoxicity against HUVEC assessed as increase in cell viability at 0.1 to 50 uM after 24 hrs by MTT assay relative to control; format: cell-based; conditions: human
Outline: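 Normal HUVECs incubated 24 h with 0.1−50 μM, no H2O2; viability by MTT assay; means ± SD, n = 3.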

HUVEC [8] = assay: Cytoprotective activity against H2O2-induced cell injury in HUVEC assessed as increase in SOD activity pretreated for 24 hrs followed by H2O2-stimulation after 2 hrs; format: functional, cell-based; conditions: Homo sapiens
Outline: (§1)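 Pretreatment 24 h at 0.1, 1 and 10 μM before 0.5 mM H2O2 for 2 h in HUVECs; LDH release, MDA content, SOD activity and NO secretion then measured.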

HUVEC [9] = assay: Cytoprotective activity against H2O2-induced cell injury in HUVEC assessed as increase in nitric oxide level pretreated for 24 hrs followed by H2O2-stimulation after 2 hrs by DAF-FM-DA probe based fluorescent imaging analysis; format: functional; conditions: Homo sapiens; outline: as §1
HUVEC [10] = assay: Cytoprotective activity against H2O2-induced cell injury in HUVEC assessed as decrease in MDA level pretreated for 24 hrs followed by H2O2-stimulation after 2 hrs; format: functional, cell-based; conditions: Homo sapiens; outline: as §1
HUVEC [11] = assay: Cytoprotective activity against H2O2-induced cell injury in HUVEC assessed as decrease in LDH release pretreated for 24 hrs followed by H2O2-stimulation after 2 hrs; format: functional, cell-based; conditions: Homo sapiens; outline: as §1
HUVEC [12] = assay: Cytoprotective activity against H2O2-induced cell injury in HUVEC assessed as level of reactive oxygen species by measuring fluorescence intensity at 0.1 to 10 uM pretreated for 24 hrs followed by H2O2-stimulation after 2 hrs by DCFH-DA staining based fluorescence assay (reference value: 3.3); format: functional, Homo sapiens
HUVEC [13] = assay: Cytoprotective activity against H2O2-induced cell injury in HUVEC assessed as decrease in level of reactive oxygen species pretreated for 24 hrs followed by H2O2-stimulation after 2 hrs by DCFH-DA staining based fluorescence assay; format: functional; conditions: Homo sapiens
Outline: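 DCF fluorescence imaging in HUVECs with or without pretreatment, exposed to H2O2; intensity expressed as percentage of control group fluorescence; means ± SD, n = 3.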

HUVEC [14] = assay: Cytoprotective activity against H2O2-induced cell injury in HUVEC assessed as inhibition of apoptosis by measuring viable cells at 0.1 uM pretreated for 24 hrs followed by H2O2-stimulation after 2 hrs by Annexin-V-APC/7AAD staining based flow cytometry (reference value: 53.8%); format: functional, Homo sapiens
HUVEC [15] = assay: Cytoprotective activity against H2O2-induced cell injury in HUVEC assessed as inhibition of apoptosis by measuring early apoptotic cells at 0.1 uM pretreated for 24 hrs followed by H2O2-stimulation after 2 hrs by Annexin-V-APC/7AAD staining based flow cytometry (reference value: 34.96%); format: functional, Homo sapiens; design: scale not given: the % may be the effect or the level left
HUVEC [16] = assay: Cytoprotective activity against H2O2-induced cell injury in HUVEC assessed as inhibition of apoptosis by measuring late apoptotic cells at 0.1 uM pretreated for 24 hrs followed by H2O2-stimulation after 2 hrs by Annexin-V-APC/7AAD staining based flow cytometry (reference value: 10.78%); format: functional, Homo sapiens; design: scale not given: the % may be the effect or the level left
HUVEC [17] = assay: Cytoprotective activity against H2O2-induced cell injury in HUVEC assessed as inhibition of apoptosis by measuring necrotic cells at 0.1 uM pretreated for 24 hrs followed by H2O2-stimulation after 2 hrs by Annexin-V-APC/7AAD staining based flow cytometry (reference value: 0.45%); format: functional, Homo sapiens; design: scale not given: the % may be the effect or the level left
HUVEC [18] = assay: Cytoprotective activity against H2O2-induced cell injury in HUVEC assessed as inhibition of apoptosis by measuring viable cells at 1 uM pretreated for 24 hrs followed by H2O2-stimulation after 2 hrs by Annexin-V-APC/7AAD staining based flow cytometry (reference value: 53.8%); format: functional, Homo sapiens
HUVEC [19] = assay: Cytoprotective activity against H2O2-induced cell injury in HUVEC assessed as inhibition of apoptosis by measuring early apoptotic cells at 1 uM pretreated for 24 hrs followed by H2O2-stimulation after 2 hrs by Annexin-V-APC/7AAD staining based flow cytometry (reference value: 34.96%); format: functional, Homo sapiens; design: scale not given: the % may be the effect or the level left
HUVEC [20] = assay: Cytoprotective activity against H2O2-induced cell injury in HUVEC assessed as inhibition of apoptosis by measuring late apoptotic cells at 1 uM pretreated for 24 hrs followed by H2O2-stimulation after 2 hrs by Annexin-V-APC/7AAD staining based flow cytometry (reference value: 10.78%); format: functional, Homo sapiens; design: scale not given: the % may be the effect or the level left
HUVEC [21] = assay: Cytoprotective activity against H2O2-induced cell injury in HUVEC assessed as inhibition of apoptosis by measuring necrotic cells at 1 uM pretreated for 24 hrs followed by H2O2-stimulation after 2 hrs by Annexin-V-APC/7AAD staining based flow cytometry (reference value: 0.45%); format: functional, Homo sapiens; design: scale not given: the % may be the effect or the level left
HUVEC [22] = assay: Cytoprotective activity against H2O2-induced cell injury in HUVEC assessed as inhibition of apoptosis by measuring viable cells at 10 uM pretreated for 24 hrs followed by H2O2-stimulation after 2 hrs by Annexin-V-APC/7AAD staining based flow cytometry (reference value: 53.8%); format: functional, Homo sapiens
HUVEC [23] = assay: Cytoprotective activity against H2O2-induced cell injury in HUVEC assessed as inhibition of apoptosis by measuring early apoptotic cells at 10 uM pretreated for 24 hrs followed by H2O2-stimulation after 2 hrs by Annexin-V-APC/7AAD staining based flow cytometry (reference value: 34.96%); format: functional, Homo sapiens; design: scale not given: the % may be the effect or the level left
HUVEC [24] = assay: Cytoprotective activity against H2O2-induced cell injury in HUVEC assessed as inhibition of apoptosis by measuring late apoptotic cells at 10 uM pretreated for 24 hrs followed by H2O2-stimulation after 2 hrs by Annexin-V-APC/7AAD staining based flow cytometry (reference value: 10.78%); format: functional, Homo sapiens; design: scale not given: the % may be the effect or the level left
HUVEC [25] = assay: Cytoprotective activity against H2O2-induced cell injury in HUVEC assessed as inhibition of apoptosis by measuring necrotic cells at 10 uM pretreated for 24 hrs followed by H2O2-stimulation after 2 hrs by Annexin-V-APC/7AAD staining based flow cytometry (reference value: 0.45%); format: functional, Homo sapiens; design: scale not given: the % may be the effect or the level left
[26] = biological target: Mitogen-activated protein kinase; ERK1/ERK2 (Homo sapiens) (UniProt P27361+P28482); assay: Inhibition of H2O2-induced ERK1/2 phosphorylation in HUVEC pretreated for 24 hrs followed by H2O2-stimulation after 2 hrs by western blot analysis; format: protein assay
Mitogen-activated protein kinase; ERK1/ERK2 (Homo sapiens), sequence (P27361 whole entry, looked up): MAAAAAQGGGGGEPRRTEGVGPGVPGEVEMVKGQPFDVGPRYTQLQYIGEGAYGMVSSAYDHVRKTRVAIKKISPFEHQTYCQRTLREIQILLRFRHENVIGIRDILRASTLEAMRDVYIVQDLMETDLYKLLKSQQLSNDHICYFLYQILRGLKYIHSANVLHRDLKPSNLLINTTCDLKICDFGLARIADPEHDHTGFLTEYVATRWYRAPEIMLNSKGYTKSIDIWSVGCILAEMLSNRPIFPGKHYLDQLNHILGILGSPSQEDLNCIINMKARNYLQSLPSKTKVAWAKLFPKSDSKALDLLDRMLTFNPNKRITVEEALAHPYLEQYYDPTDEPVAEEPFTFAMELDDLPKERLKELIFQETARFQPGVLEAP
Mitogen-activated protein kinase; ERK1/ERK2 (Homo sapiens), sequence (P28482 whole entry, looked up): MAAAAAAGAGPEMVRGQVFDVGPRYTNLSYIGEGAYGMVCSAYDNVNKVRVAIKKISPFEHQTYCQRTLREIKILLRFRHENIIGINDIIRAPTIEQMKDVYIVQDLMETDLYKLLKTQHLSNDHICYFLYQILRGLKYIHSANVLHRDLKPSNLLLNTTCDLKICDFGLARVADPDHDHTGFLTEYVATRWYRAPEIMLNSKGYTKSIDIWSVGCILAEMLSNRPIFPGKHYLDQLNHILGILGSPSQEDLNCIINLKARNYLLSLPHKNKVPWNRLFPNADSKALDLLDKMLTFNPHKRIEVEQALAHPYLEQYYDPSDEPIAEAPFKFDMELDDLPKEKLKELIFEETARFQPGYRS

[27] = biological target: c-Jun N-terminal kinase, JNK (Homo sapiens) (UniProt P45983+P53779+P45984); assay: Inhibition of H2O2-induced JNK phosphorylation in HUVEC pretreated for 24 hrs followed by H2O2-stimulation after 2 hrs by western blot analysis
[28] = biological target: MAP kinase p38 (Homo sapiens) (UniProt O15264+Q15759+Q16539+P53778); assay: Inhibition of H2O2-induced p38 phosphorylation in HUVEC pretreated for 24 hrs followed by H2O2-stimulation after 2 hrs by western blot analysis
HUVEC [29] = assay: Cytoprotective activity against H2O2-induced cell apoptosis in HUVEC pretreated for 24 hrs followed by H2O2-stimulation for 2 hrs by Annexin-V-APC/7AAD staining based flow cytometry; format: functional; conditions: Homo sapiens
HUVEC [30] = assay: Effect on total ERK1/2 protein level in HUVEC at 0.1 to 10 uM pretreated for 24 hrs followed by H2O2-stimulation for 2 hrs by western blot analysis; format: cell-based; conditions: human
HUVEC [31] = assay: Effect on total JNK protein level in HUVEC at 0.1 to 10 uM pretreated for 24 hrs followed by H2O2-stimulation for 2 hrs by western blot analysis; format: cell-based; conditions: human
HUVEC [32] = assay: Effect on total p38 MAPK protein level in HUVEC at 0.1 to 10 uM pretreated for 24 hrs followed by H2O2-stimulation for 2 hrs by western blot analysis; format: cell-based; conditions: human

For C=C[C@]1(C)CC[C@@H](C(=C)COC(=O)/C=C/C(=O)OCC(=C)[C@@H]2CC[C@@](C)(C=C)[C@H](C(=C)C)C2)C[C@H]1C(=C)C, the Activity (HUVEC [1]) was “Active”, the viability at 10 µM (HUVEC [2]) was 97% and the viability at 1 µM (HUVEC [3]) was 85.5%. For the same compound, the viability at 0.1 µM (HUVEC [4]) was 76.7%, the viability at 0.01 µM (HUVEC [5]) was 65.5% and the Activity (HUVEC [6]) was “Dose-dependent effect”. The EC50 (HUVEC [6]) was 220 nM, the Activity (HUVEC [7]) was over 90% and the Activity (HUVEC [8]) was “Dose-dependent effect”. For the same compound, the Activity (HUVEC [9]) was “Dose-dependent effect”, the Activity (HUVEC [10]) was “Dose-dependent effect” and the Activity (HUVEC [11]) was “Dose-dependent effect”. The Flu intensity (HUVEC [12]) was 1.16 - 2.4, the Activity (HUVEC [13]) was “Dose-dependent effect” and the Activity (HUVEC [14]) was 58.55%. The Activity (HUVEC [15]) was 30.92%, the Activity (HUVEC [16]) was 10.22% and the Activity (HUVEC [17]) was 0.3%. For the same compound, the Activity (HUVEC [18]) was 68.31%, the Activity (HUVEC [19]) was 23.59% and the Activity (HUVEC [20]) was 7.92%. For the same compound, the Activity (HUVEC [21]) was 0.18%, the Activity (HUVEC [22]) was 71.78% and the Activity (HUVEC [23]) was 12.82%. For the same compound, the Activity (HUVEC [24]) was 12.71%, the Activity (HUVEC [25]) was 2.69% and the inhibition [26] was “Dose-dependent effect”. For the same compound, the inhibition [27] was “Dose-dependent effect”, the inhibition [28] was “Dose-dependent effect” and the Activity (HUVEC [29]) was “Dose-dependent effect”. The Activity (HUVEC [30]) was “Non-Toxic”, the Activity (HUVEC [31]) was “Non-Toxic” and the Activity (HUVEC [32]) was “Non-Toxic”.
